The target in data set [1] is T1, NUAK family SNF1-like kinase 1 (Homo sapiens, UniProt O60285).
T1 sequence (O60285 whole entry): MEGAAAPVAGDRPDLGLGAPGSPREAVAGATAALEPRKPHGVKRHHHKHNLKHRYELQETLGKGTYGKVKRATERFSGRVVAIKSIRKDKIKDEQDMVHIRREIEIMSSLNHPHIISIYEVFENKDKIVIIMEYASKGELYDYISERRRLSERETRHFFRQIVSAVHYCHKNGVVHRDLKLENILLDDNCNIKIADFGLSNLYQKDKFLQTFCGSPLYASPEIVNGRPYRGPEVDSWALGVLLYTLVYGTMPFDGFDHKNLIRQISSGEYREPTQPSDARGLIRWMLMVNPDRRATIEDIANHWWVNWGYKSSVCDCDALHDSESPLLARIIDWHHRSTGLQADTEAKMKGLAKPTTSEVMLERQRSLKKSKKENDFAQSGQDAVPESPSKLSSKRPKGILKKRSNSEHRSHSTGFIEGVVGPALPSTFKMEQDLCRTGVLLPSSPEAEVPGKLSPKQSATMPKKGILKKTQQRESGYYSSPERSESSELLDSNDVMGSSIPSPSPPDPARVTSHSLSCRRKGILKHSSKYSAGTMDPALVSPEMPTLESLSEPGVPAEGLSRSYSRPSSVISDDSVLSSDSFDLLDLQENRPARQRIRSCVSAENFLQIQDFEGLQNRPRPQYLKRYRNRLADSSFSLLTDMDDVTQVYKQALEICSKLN
In words: Inhibition of ARK5 (unknown origin).

Data set [2] deals with RAC-alpha serine/threonine-protein kinase (Homo sapiens, UniProt P31749). In words: Inhibition of AKT1 (unknown origin).
For another data set, the target named is Histone deacetylase 11 (Homo sapiens, UniProt Q96DB2). In words: Inhibition of recombinant HDAC11 (unknown origin) using Fluor-de-Lys-SIRT1 as substrate by fluorescence assay.
A further data set addresses Histone deacetylase 2 (Homo sapiens, UniProt Q92769). The data set can be described thus: Inhibition of recombinant HDAC2 (unknown origin) using Fluor-de-Lys-SIRT1 as substrate by fluorescence assay.
Data set [3] deals with Insulin-like growth factor 1 receptor (Homo sapiens, UniProt P08069). In words: Inhibition of IGF1R (unknown origin).
The next data set addresses Focal adhesion kinase 1 (Homo sapiens, UniProt Q05397). The data set can be described thus: Inhibition of FAK (unknown origin).
Data set [4] has as its target Serine/threonine-protein kinase pim-1 (Homo sapiens, UniProt P11309). In words: Inhibition of PIM1 (unknown origin).
Data set [5] concerns the target Serine/threonine-protein kinase PLK1 (Homo sapiens, UniProt P53350). In words: Inhibition of PLK1 (unknown origin).
In another data set the target is Histone deacetylase 1 (Homo sapiens, UniProt Q13547). The data set can be described thus: Inhibition of recombinant HDAC1 (unknown origin) using Fluor-de-Lys-SIRT1 as substrate by fluorescence assay.
In the next data set the target is Histone deacetylase 8 (Homo sapiens, UniProt Q9BY41). In words: Inhibition of recombinant HDAC8 (unknown origin) using Fluor-de-Lys-HDAC8 as substrate by fluorescence assay.
In data set [6] the target is Hepatocyte growth factor receptor (Homo sapiens, UniProt P08581). The data set can be described thus: Inhibition of wild type MET (unknown origin).
In data set [7] the target is Serine/threonine-protein kinase N1 (Homo sapiens, UniProt Q16512). The data set can be described thus: Inhibition of PRK1 (unknown origin).
The target of data set [8] is Vascular endothelial growth factor receptor 2 (Homo sapiens, UniProt P35968). In words: Inhibition of VEGFR2 (unknown origin).
For data set [9], the target named is Serine/threonine-protein kinase Nek6 (Homo sapiens, UniProt Q9HC98). In words: Inhibition of NEK6 (unknown origin).
Data set [10] concerns the target Proto-oncogene tyrosine-protein kinase Src (Homo sapiens, UniProt P12931). In words: Inhibition of SRC (unknown origin).
For data set [11], the target named is ALK tyrosine kinase receptor (Homo sapiens, UniProt Q9UM73). The data set can be described thus: Inhibition of ALK (unknown origin).
Another data set has as its system PBMC. The data set can be described thus: Cytotoxicity against PBMC (unknown origin) assessed as growth inhibition after 48 hrs. It is filed as cell-based. Summed up:
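PBMCs isolated by a prior method, cultured in RPMI 1640 with 10% heat-inactivated FCS and 1% antibiotic–antimycotic at 37 °C, 5% CO2. Viability read after 48 h treatment, against DMSO-treated controls.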

Data set [12] concerns the target Protein deacetylase HDAC6 (Homo sapiens, UniProt Q9UBN7). The data set can be described thus: Inhibition of recombinant HDAC6 (unknown origin) using Fluor-de-Lys-SIRT1 as substrate by fluorescence assay.
The next data set concerns the target Aurora kinase B (Homo sapiens, UniProt Q96GD4). In words: Inhibition of aurora-B (unknown origin).
In data set [13] the target is T2, Tyrosine-protein kinase receptor UFO (Homo sapiens, UniProt P30530).
T2 sequence (P30530 whole entry): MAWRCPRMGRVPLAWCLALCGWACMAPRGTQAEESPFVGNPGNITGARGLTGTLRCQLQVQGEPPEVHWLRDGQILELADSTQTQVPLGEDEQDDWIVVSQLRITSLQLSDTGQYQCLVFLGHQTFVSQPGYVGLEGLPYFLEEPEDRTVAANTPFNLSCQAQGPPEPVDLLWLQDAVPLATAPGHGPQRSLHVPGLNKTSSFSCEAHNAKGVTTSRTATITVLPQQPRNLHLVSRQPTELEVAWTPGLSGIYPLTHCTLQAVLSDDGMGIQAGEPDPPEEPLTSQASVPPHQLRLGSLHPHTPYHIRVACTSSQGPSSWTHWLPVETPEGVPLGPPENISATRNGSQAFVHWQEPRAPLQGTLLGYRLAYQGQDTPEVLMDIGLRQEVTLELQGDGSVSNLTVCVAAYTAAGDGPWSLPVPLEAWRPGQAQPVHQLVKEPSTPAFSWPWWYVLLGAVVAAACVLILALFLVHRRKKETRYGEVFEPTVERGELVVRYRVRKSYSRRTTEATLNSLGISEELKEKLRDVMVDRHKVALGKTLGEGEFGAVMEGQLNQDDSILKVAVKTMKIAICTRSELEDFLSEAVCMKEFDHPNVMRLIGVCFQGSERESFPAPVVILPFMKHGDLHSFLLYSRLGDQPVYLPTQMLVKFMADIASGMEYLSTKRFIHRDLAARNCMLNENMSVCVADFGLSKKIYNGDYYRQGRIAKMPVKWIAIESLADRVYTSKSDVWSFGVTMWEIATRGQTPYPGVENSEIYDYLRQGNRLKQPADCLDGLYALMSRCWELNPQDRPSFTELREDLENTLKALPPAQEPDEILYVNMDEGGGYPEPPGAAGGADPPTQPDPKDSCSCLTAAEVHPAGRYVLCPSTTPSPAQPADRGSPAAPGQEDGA
In words: Inhibition of AXL (unknown origin).

A further data set has as its target Histone deacetylase 3 (Homo sapiens, UniProt O15379). The data set can be described thus: Inhibition of recombinant HDAC3 (unknown origin) using Fluor-de-Lys-SIRT1 as substrate by fluorescence assay.
The target in data set [14] is Dual specificity mitogen-activated protein kinase kinase 1 (Homo sapiens, UniProt Q02750). In words: Inhibition of wild type MEK1 (unknown origin).
The target in data set [15] is Polyamine deacetylase HDAC10 (Homo sapiens, UniProt Q969S8). In words: Inhibition of recombinant HDAC10 (unknown origin) using Fluor-de-Lys-SIRT1 as substrate by fluorescence assay.

Take `Cc1c(O)c(O)c2c(c1C=O)[C@@H]1O[C@H](O2)c2c(C)c(O)c(O)c(O)c2C1=O` (racemic): the 50% inhibitory concentration (IC50) came out at 2.51 µM in [1]; 2.15 µM in data set [2]; 11.7 µM at Histone deacetylase 11; 10 µM at Histone deacetylase 2; 0.07 µM in [3]; 0.42 µM on Focal adhesion kinase 1. Also, the IC50 in data set [4] came to 3.1 µM; in data set [5], 3.18 µM; at Histone deacetylase 1 it was 8.6 µM; at Histone deacetylase 8, 1.6 µM; in data set [6] it was 0.58 µM; in [7] it was 4.48 µM. The half-inhibitory concentration (IC50) in data set [8] worked out at 0.32 µM; in data set [9], 0.52 µM; in data set [10], 0.37 µM; in data set [11] it was 0.18 µM; in [12], 4.6 µM; at Aurora kinase B it was 2.51 µM. In addition, the half-maximal inhibitory concentration (IC50) in data set [13] was 0.16 µM; on Histone deacetylase 3, 12.4 µM; in data set [14] it was greater than 30 µM; in data set [15], 8.4 µM. For the same compound, in the data set with PBMC, the Activity entry is “Non-toxic”.
`Cc1c(O)c(O)c(O)c(C=O)c1-c1cc2c(C=O)c(C)c(O)c(O)c2o1`: the IC50 in data set [1] is 3.77 µM; in [2] it was 4.07 µM; at Histone deacetylase 11 it was 12.9 µM; on Histone deacetylase 2, 9.1 µM; in data set [3], 0.15 µM; against Focal adhesion kinase 1, 0.8 µM. Moreover, the IC50 in [4] was 4.44 µM; in data set [5] it was 6.31 µM; on Histone deacetylase 1, 8.8 µM; at Histone deacetylase 8, 2.1 µM; in data set [6], 1.12 µM; in data set [7], 9 µM. Further, the IC50 turned out to be 0.39 µM in [8]; 1.85 µM in data set [9]; 0.49 µM in [10]; 0.25 µM in data set [11]; 6.5 µM in data set [12]; 7.29 µM on Aurora kinase B. For the same compound, the concentration for half-maximal inhibition (IC50) in [13] was 0.22 µM; on Histone deacetylase 3 it was 6.9 µM; in data set [14], greater than 30 µM; in [15], 8.1 µM. Further, the Activity result in the data set with PBMC is on record as “Non-toxic”.

Source of the values: ChEMBL document CHEMBL3102702, “Protein kinase and HDAC inhibitors from the endophytic fungus Epicoccum nigrum” (J Nat Prod, 2014).
